Measured values published in ChEMBL document CHEMBL3632499, “Synthesis and Antiproliferative Activity Evaluation of the Disulfide-Containing Cyclic Peptide Thiochondrilline C and Derivatives” (J Nat Prod, 2015).
Values after ≈ are worked out from the molar mass of the structure shown.

How the values were obtained:
M14 = assay: Antiproliferative activity against human M14 cells; type: functional; settings: read-out: LC50 (the source's name)
Procedure, shortened: (§1)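 Profiled in the National Cancer Institute 60 cancer cell line screen. Reported GI50 is the concentration giving 50% growth inhibition, TGI the concentration giving total growth inhibition, and LC50 the concentration giving 50% net cell killing. Values are averages ± SEM from two independent determinations.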

MDA-MB-435 = assay: Antiproliferative activity against human MDA-MB-435 cells; type: functional; procedure, shortened: as §1
SK-MEL-2 = assay: Antiproliferative activity against human SK-MEL-2 cells; type: functional; procedure, shortened: as §1
SK-MEL-28 = assay: Antiproliferative activity against human SK-MEL-28 cells; type: functional; procedure, shortened: as §1
SK-MEL-5 = assay: Antiproliferative activity against human SK-MEL-5 cells; type: functional; procedure, shortened: as §1
UACC-257 = assay: Antiproliferative activity against human UACC257 cells; type: functional
Procedure, shortened: (§2)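 Run in the National Cancer Institute 60 cancer cell line panel. Read-outs: GI50, the concentration causing 50% growth inhibition; TGI, the concentration causing total growth inhibition; LC50, the concentration causing 50% net cell killing. Values are averages ± SEM from two independent determinations.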

UACC-62 = assay: Antiproliferative activity against human UACC62 cells; type: functional; procedure, shortened: as §2
IGROV-1 = assay: Antiproliferative activity against human IGROV1 cells; type: functional; procedure, shortened: as §1
OVCAR-3 = assay: Antiproliferative activity against human OVCAR3 cells; type: functional; procedure, shortened: as §1
OVCAR-4 = assay: Antiproliferative activity against human OVCAR4 cells; type: functional; procedure, shortened: as §1
OVCAR-5 = assay: Antiproliferative activity against human OVCAR5 cells; type: functional; procedure, shortened: as §1
OVCAR-8 = assay: Antiproliferative activity against human OVCAR8 cells; type: functional; procedure, shortened: as §1
[1] = Antiproliferative activity against human NCI-ADR-RES cells; type: functional; procedure, shortened: as §1
SK-OV-3 = assay: Antiproliferative activity against human SKOV3 cells; type: functional; procedure, shortened: as §1
786-0 = assay: Antiproliferative activity against human 786-0 cells; type: functional; procedure, shortened: as §1
A498 = assay: Antiproliferative activity against human A498 cells; type: functional; procedure, shortened: as §1
ACHN = assay: Antiproliferative activity against human ACHN cells; type: functional; procedure, shortened: as §1
CAKI-1 = assay: Antiproliferative activity against human Caki1 cells; type: functional; procedure, shortened: as §1
[2] = Antiproliferative activity against human RXF393 cells; type: functional; procedure, shortened: as §1
SN12C = assay: Antiproliferative activity against human SN12C cells; type: functional; procedure, shortened: as §1
TK-10 = assay: Antiproliferative activity against human TK10 cells; type: functional; procedure, shortened: as §2
UO-31 = assay: Antiproliferative activity against human UO31 cells; type: functional; procedure, shortened: as §2
PC-3 = assay: Antiproliferative activity against human PC3 cells; type: functional; procedure, shortened: as §1
DU-145 = assay: Antiproliferative activity against human DU145 cells; type: functional; procedure, shortened: as §1
MCF7 = assay: Antiproliferative activity against human MCF7 cells; type: functional; procedure, shortened: as §1
MDA-MB-231 = assay: Antiproliferative activity against human MDA-MB-231 cells; type: functional; procedure, shortened: as §1
[3] = Antiproliferative activity against human Hs 578T cells; type: functional; procedure, shortened: as §1
[4] = Antiproliferative activity against human BT549 cells; type: functional; procedure, shortened: as §1
T47D = assay: Antiproliferative activity against human T47D cells; type: functional; procedure, shortened: as §2
MDA-MB-468 = assay: Antiproliferative activity against human MDA-MB-468 cells; type: functional; procedure, shortened: as §1
[5] = Half life in mouse liver microsomes; type: ADME
[6] = Half life in mouse plasma; type: ADME, cell-free
[7] = Apparent permeability of the compound from apical to basolateral side in human Caco2 cells; type: ADME, cell-based; settings: Caco-2
[8] = Apparent permeability of the compound from basolateral to apical side in human Caco2 cells; type: ADME, cell-based; settings: Caco-2
[9] = Aqueous solubility of the compound; type: physicochemical; settings: buffer
[10] = read-out: LC50 (the source's name)

With `C[C@H](NC(=O)[C@@H]1CSSC[C@@H](NC(=O)c2nc3ccccc3cc2O)C(=O)NCC(=O)N1C)c1ccccc1` as the compound, how does the CC50 (M14) read?
Its CC50 is greater than 50 µM.

What about the GI50 (MDA-MB-435) of the same compound?
Its GI50 is 0.8 µM.

And the TGI (MDA-MB-435)?
The TGI was 6.6 µM.

What about the CC50 (MDA-MB-435; [10]) of the same compound?
Its CC50 is 22 µM.

And the GI50 (SK-MEL-2)?
Its GI50 is 2.6 µM.

What about the TGI (SK-MEL-2) of the same compound?
The TGI was 10.1 µM.

And the CC50 (SK-MEL-2; [10])?
Its CC50 is 27.1 µM.

And the GI50 (SK-MEL-28)?
The GI50 was 0.9 µM.

And the TGI (SK-MEL-28)?
Its TGI is 9.9 µM.

What about the CC50 (SK-MEL-28; [10]) of the same compound?
The CC50 was 31.8 µM.

What about the GI50 (SK-MEL-5) of the same compound?
The GI50 was 0.6 µM.

And the TGI (SK-MEL-5)?
The TGI was 3.8 µM.

And the CC50 (SK-MEL-5; [10])?
Its CC50 is 15.6 µM.

And the GI50 (UACC-257)?
The GI50 was 8.3 µM.

And the TGI (UACC-257)?
The TGI was 27.8 µM.

And the CC50 (UACC-257; [10])?
The CC50 was greater than 50 µM.

What about the GI50 (UACC-62) of the same compound?
Its GI50 is 5.7 µM.

What about the TGI (UACC-62) of the same compound?
Its TGI is 13.3 µM.

What about the CC50 (UACC-62; [10]) of the same compound?
Its CC50 is 30.2 µM.

What about the GI50 (IGROV-1) of the same compound?
Its GI50 is 4 µM.

And the TGI (IGROV-1)?
Its TGI is 12.9 µM.

And the CC50 (IGROV-1; [10])?
The CC50 was 37.6 µM.

What about the GI50 (OVCAR-3) of the same compound?
The GI50 was 0.6 µM.

What about the TGI (OVCAR-3) of the same compound?
The TGI was 1.4 µM.

What about the CC50 (OVCAR-3; [10]) of the same compound?
Its CC50 is 3.1 µM.

What about the GI50 (OVCAR-4) of the same compound?
Its GI50 is 8 µM.

And the TGI (OVCAR-4)?
The TGI was 18.4 µM.

And the CC50 (OVCAR-4; [10])?
The CC50 was 42.4 µM.

What about the GI50 (OVCAR-5) of the same compound?
The GI50 was 5.2 µM.

What about the TGI (OVCAR-5) of the same compound?
Its TGI is 12.6 µM.

And the CC50 (OVCAR-5; [10])?
Its CC50 is 29.6 µM.

And the GI50 (OVCAR-8)?
The GI50 was 5.2 µM.

And the TGI (OVCAR-8)?
Its TGI is 17.8 µM.

What about the CC50 (OVCAR-8; [10]) of the same compound?
The CC50 was greater than 50 µM.

What about the GI50 [1] of the same compound?
Its GI50 is 11 µM.

And the TGI [1]?
The TGI was greater than 50 µM.

And the CC50 [1, 10]?
Its CC50 is greater than 50 µM.

What about the GI50 (SK-OV-3) of the same compound?
Its GI50 is 5.8 µM.

What about the TGI (SK-OV-3) of the same compound?
Its TGI is 21.3 µM.

What about the CC50 (SK-OV-3; [10]) of the same compound?
Its CC50 is greater than 50 µM.

What about the GI50 (786-0) of the same compound?
Its GI50 is 2.5 µM.

And the TGI (786-0)?
Its TGI is 9.8 µM.

What about the CC50 (786-0; [10]) of the same compound?
Its CC50 is 33.5 µM.

What about the GI50 (A498) of the same compound?
Its GI50 is 15 µM.

And the TGI (A498)?
The TGI was 33.5 µM.

What about the CC50 (A498; [10]) of the same compound?
Its CC50 is greater than 50 µM.

What about the GI50 (ACHN) of the same compound?
Its GI50 is 4.9 µM.

And the TGI (ACHN)?
The TGI was 13 µM.

And the CC50 (ACHN; [10])?
The CC50 was 31.5 µM.

And the GI50 (CAKI-1)?
Its GI50 is 7.3 µM.

And the TGI (CAKI-1)?
Its TGI is 18.5 µM.

And the CC50 (CAKI-1; [10])?
Its CC50 is 47.4 µM.

And the GI50 ([2]; RXF 393)?
Its GI50 is 1.3 µM.

And the TGI ([2]; RXF 393)?
The TGI was 3.1 µM.

What about the CC50 ([2]; RXF 393, read-out: LC50 (the source's name)) of the same compound?
The CC50 was 13 µM.

And the GI50 (SN12C)?
Its GI50 is 5.6 µM.

What about the TGI (SN12C) of the same compound?
Its TGI is 14.1 µM.

And the CC50 (SN12C; [10])?
The CC50 was 35.4 µM.

What about the GI50 (TK-10) of the same compound?
The GI50 was 8.1 µM.

And the TGI (TK-10)?
The TGI was 15.4 µM.

What about the CC50 (TK-10; [10]) of the same compound?
Its CC50 is 29.7 µM.

And the GI50 (UO-31)?
The GI50 was 5.8 µM.

And the TGI (UO-31)?
The TGI was 13.3 µM.

What about the CC50 (UO-31; [10]) of the same compound?
Its CC50 is 30.8 µM.

What about the GI50 (PC-3) of the same compound?
The GI50 was 6.1 µM.

And the TGI (PC-3)?
The TGI was 13.5 µM.

And the CC50 (PC-3; [10])?
The CC50 was 30.3 µM.

And the GI50 (DU-145)?
The GI50 was 5.8 µM.

What about the TGI (DU-145) of the same compound?
Its TGI is 12.7 µM.

What about the CC50 (DU-145; [10]) of the same compound?
Its CC50 is 27.7 µM.

What about the GI50 (MCF7) of the same compound?
Its GI50 is 0.9 µM.

And the TGI (MCF7)?
The TGI was 2.6 µM.

What about the CC50 (MCF7; [10]) of the same compound?
The CC50 was 16.1 µM.

What about the GI50 (MDA-MB-231) of the same compound?
Its GI50 is 1.9 µM.

What about the TGI (MDA-MB-231) of the same compound?
The TGI was 7.9 µM.

And the CC50 (MDA-MB-231; [10])?
Its CC50 is 26 µM.

And the GI50 [3]?
The GI50 was 11.3 µM.

What about the TGI [3] of the same compound?
Its TGI is 34.5 µM.

And the CC50 [3, 10]?
Its CC50 is greater than 50 µM.

What about the GI50 ([4]; BT-549) of the same compound?
Its GI50 is 6.9 µM.

And the TGI ([4]; BT-549)?
The TGI was 16.1 µM.

And the CC50 ([4]; BT-549, read-out: LC50 (the source's name))?
Its CC50 is 37.6 µM.

And the GI50 (T47D)?
The GI50 was 1.1 µM.

And the TGI (T47D)?
Its TGI is 3.8 µM.

And the CC50 (T47D; [10])?
Its CC50 is 24.8 µM.

What about the GI50 (MDA-MB-468) of the same compound?
Its GI50 is 6 µM.

What about the TGI (MDA-MB-468) of the same compound?
Its TGI is 13.3 µM.

What about the CC50 (MDA-MB-468; [10]) of the same compound?
The CC50 was 29.8 µM.

What about the half-life [5] of the same compound?
Its half-life is 0.45 h.

What about the half-life [6] of the same compound?
Its half-life is 4.9 h.

What about the Papp A→B [7] of the same compound?
The Papp A→B was 0.011 ×10⁻⁶ cm/s.

And the Papp B→A [8]?
Its Papp B→A is 0.062 ×10⁻⁶ cm/s.

And the solubility [9]?
The solubility was 4.5 µg/mL (≈ 7.93 µM).
